pIC50: −log10 of the molar value. Where only a bound is given, the exact number is not on record here.

The results in this text go back to ChEMBL document CHEMBL1131582, “New substituted 1,4-benzoxazine derivatives with potential intracellular calcium activity” (J Med Chem, 1998).

Holding throughout (type): functional
The species named for assay [1] is Oryctolagus cuniculus. Description: Inhibition of contraction induced by caffeine on rabbit renal artery. Also on record: concentration or dose not given beside the values. In outline: (§1)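 Male New Zealand White rabbit left renal artery rings (2.5–3 mm) in Krebs' solution at 37 °C, gassed 95% O2/5% CO2, 3 g preload, 90 min equilibration, isometric tension. Three matched control contractions to caffeine 10 mM, then caffeine contractions repeated at 20 min with each rising test concentration until maximal inhibition. IC50 by linear regression; five to nine preparations.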

Assay [2] is filed under the species Oryctolagus cuniculus. In words: Concentration which inhibits 50% of contraction induced by caffeine on rabbit renal artery. In a few lines: as §1
The species entered for assay [3] is Oryctolagus cuniculus. Description: Concentration which inhibits 50% of contraction induced by phenylephrine on rabbit renal artery. In outline:
(§2)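 Endothelium-denuded arterial rings, with denudation confirmed by no acetylcholine (1 μM) relaxation of tissue precontracted with phenylephrine 0.1 μM. After reproducible 40 mM K+ responses, sustained tonic contraction to K+ 40 mM or phenylephrine 5 μM. Test compound added cumulatively until maximal relaxation.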

Assay [4] is filed under the species Oryctolagus cuniculus. In words: Concentration which inhibits 50% of contraction induced by potassium on rabbit renal artery. In outline: as §2
For assay [5], the species on record is Oryctolagus cuniculus. In words: Inhibitory selectivity for Phenylephrine (PE) and Potassium (K+) induced contraction on rabbit renal artery.
Assay [6] is filed under the species Oryctolagus cuniculus. In words: Inhibition of contraction induced by phenylephrine on rabbit renal artery. In outline:
as §2

Assay [7] is filed under the species Oryctolagus cuniculus. Description: Inhibition of contraction induced by potassium on rabbit renal artery. In a few lines: as §2
The species entered for assay [8] is Oryctolagus cuniculus. In words: 50% inhibition of contraction induced by potassium on rabbit renal artery. In a few lines: as §2

Regarding `COc1ccc(CCNCC2CNc3ccccc3O2)cc1OC` (centres undefined), the Inhibition (usually the drop in the measured response relative to a control, in per cent) in the assay listed under Oryctolagus cuniculus [1] was 26%. Further, the pIC50 (usually −log10 of the IC50, conventionally taken in molar units) in the assay listed under Oryctolagus cuniculus [2] was less than 4.52.
Regarding `COc1ccc(CCNCCCCC2CN(Cc3ccccc3)c3ccccc3O2)cc1OC` (centres undefined), the negative logarithm of the IC50 (pIC50) in the assay listed under Oryctolagus cuniculus [2] is 4.86; in the assay listed under Oryctolagus cuniculus [3], 4.37; in the assay filed under Oryctolagus cuniculus [4] it was 5.07. Moreover, in the assay listed under Oryctolagus cuniculus [5], the IC50 ratio is given as 5.
Consider `Fc1ccc(N2CCN(CCCC3CN(Cc4ccccc4)c4ccccc4O3)CC2)cc1` (centres undefined), for which the Inhibition in the assay filed under Oryctolagus cuniculus [1] is listed as 0%. For the same molecule, the figures for the pIC50 in the assay listed under Oryctolagus cuniculus [2] and in the assay filed under Oryctolagus cuniculus [4] were less than 4.52 and 4.12, respectively. In the assay filed under Oryctolagus cuniculus [5], the IC50 ratio worked out at 0.06.
Take `COc1ccc(CCNCCCC2CN(Cc3ccccc3)c3ccccc3O2)cc1OC` (centres undefined): the values for the pIC50 in the assay listed under Oryctolagus cuniculus [2], in the assay listed under Oryctolagus cuniculus [3] and in the assay listed under Oryctolagus cuniculus [4] were 4.93, 4.67 and 4.99, respectively. Moreover, the IC50 ratio in the assay filed under Oryctolagus cuniculus [5] is 2.1.
Consider `O=C(c1ccccc1)N1CC(CCCN2CCN(c3ccc(F)cc3)CC2)Oc2ccccc21` (centres undefined), for which the Inhibition in the assay listed under Oryctolagus cuniculus [1] is 8%. The pIC50 was less than 4.52 in the assay filed under Oryctolagus cuniculus [2], 5.55 in the assay listed under Oryctolagus cuniculus [3] and 4.72 in the assay listed under Oryctolagus cuniculus [4]. Moreover, the IC50 ratio in the assay filed under Oryctolagus cuniculus [5] is 0.15.
In the assay listed under Oryctolagus cuniculus [1], `COc1ccc(CCNCCC2CN(S(=O)(=O)c3cccc4ccccc34)c3ccccc3O2)cc1OC` (centres undefined) displayed an Inhibition of 46%. In addition, the pIC50 is less than 4.52 in the assay listed under Oryctolagus cuniculus [2], 4.08 in the assay listed under Oryctolagus cuniculus [3] and 5.08 in the assay filed under Oryctolagus cuniculus [4]. In addition, the IC50 ratio in the assay filed under Oryctolagus cuniculus [5] came to 10.1.
As to `COc1ccc(CCNCCC2CN(C)c3ccccc3O2)cc1OC` (centres undefined), the negative-log IC50 (pIC50) is 4.66 in the assay filed under Oryctolagus cuniculus [2], 4.93 in the assay filed under Oryctolagus cuniculus [3] and 4.35 in the assay listed under Oryctolagus cuniculus [4]. Further, the IC50 ratio in the assay filed under Oryctolagus cuniculus [5] is on record as 0.26.
On to `Fc1ccc(C(OCCNCCCC2CN(Cc3ccccc3)c3ccccc3O2)c2ccc(F)cc2)cc1` (centres undefined), for which the Inhibition was found to be 5% in the assay filed under Oryctolagus cuniculus [1], 12% in the assay filed under Oryctolagus cuniculus [6] and 26% in the assay listed under Oryctolagus cuniculus [7]. In addition, the pIC50 was less than 4.52 in the assay listed under Oryctolagus cuniculus [2], less than 4.00 in the assay filed under Oryctolagus cuniculus [3] and less than 4.00 in the assay listed under Oryctolagus cuniculus [4].
`COc1ccc(CCNCCC2CN(S(=O)(=O)c3cccc4cnccc34)c3ccccc3O2)cc1OC` (centres undefined) came in with an Inhibition in the assay filed under Oryctolagus cuniculus [1] of 23%. For the same molecule, the negative logarithm of the IC50 (pIC50) was less than 4.52 in the assay filed under Oryctolagus cuniculus [2], 4.88 in the assay listed under Oryctolagus cuniculus [3] and 5.14 in the assay filed under Oryctolagus cuniculus [4]. Moreover, the IC50 ratio in the assay filed under Oryctolagus cuniculus [5] worked out at 1.8.
The molecule `COc1ccc(CCN(C)CCCC2Oc3cc4c(cc3NC2=O)OCCO4)cc1OC` (centres undefined) yielded an Inhibition in the assay filed under Oryctolagus cuniculus [1] of 0%. Moreover, the pIC50 in the assay listed under Oryctolagus cuniculus [2] was less than 4.52; in the assay filed under Oryctolagus cuniculus [3] it was 4.84; in the assay filed under Oryctolagus cuniculus [4] it was 5.66. Besides, the IC50 ratio in the assay filed under Oryctolagus cuniculus [5] stood at 7.3.
In the same order, the values of `COc1ccc(CCNCC2CN(C)c3ccccc3O2)cc1OC` (centres undefined) are 46%, less than 4.52, 4.68, 4.24 and 0.36.
With `COc1ccc(CCN(CCCC2Oc3cc4c(cc3NC2=O)OCCO4)Cc2ccccc2)cc1OC` (centres undefined), the Inhibition in the assay filed under Oryctolagus cuniculus [1] came to 0%; in the assay filed under Oryctolagus cuniculus [6], 47%; in the assay listed under Oryctolagus cuniculus [7] it was 41%. In addition, the figures for the pIC50 in the assay listed under Oryctolagus cuniculus [2], in the assay filed under Oryctolagus cuniculus [3] and in the assay listed under Oryctolagus cuniculus [4] were less than 4.52, 4.00 and not above 4.00, respectively. Also, in the assay filed under Oryctolagus cuniculus [5], the IC50 ratio result is “>=1”.
In the assay listed under Oryctolagus cuniculus [1], `Fc1ccc(N2CCN(CC3CN(Cc4ccccc4)c4ccccc4O3)CC2)cc1` (centres undefined) had an Inhibition of 2%. The pIC50 in the assay listed under Oryctolagus cuniculus [2] is less than 4.52; in the assay filed under Oryctolagus cuniculus [3] it was 4.96; in the assay filed under Oryctolagus cuniculus [4], 4.28. Also, the IC50 ratio in the assay filed under Oryctolagus cuniculus [5] worked out at 0.21.
In the case of `COc1ccc(CCNCCC2CNc3ccccc3O2)cc1OC` (centres undefined), the Inhibition is reported as 26% in the assay filed under Oryctolagus cuniculus [1] and 25% in the assay listed under Oryctolagus cuniculus [8]. For the same molecule, the figures for the pIC50 in the assay filed under Oryctolagus cuniculus [2], in the assay filed under Oryctolagus cuniculus [3] and in the assay filed under Oryctolagus cuniculus [4] were less than 4.52, 4.38 and less than 4.00, respectively.
`COc1ccc(CCNCCC2CN(Cc3ccc(OC)c(OC)c3)c3ccccc3O2)cc1OC` (centres undefined) gave an Inhibition in the assay filed under Oryctolagus cuniculus [1] of 57%. In addition, the pIC50 was 4.52 in the assay listed under Oryctolagus cuniculus [2], 4.47 in the assay filed under Oryctolagus cuniculus [3] and 4.82 in the assay listed under Oryctolagus cuniculus [4]. Further, the IC50 ratio in the assay listed under Oryctolagus cuniculus [5] turned out to be 2.2.
With `COc1ccc(CCNCC2CN(Cc3ccccc3)c3ccccc3O2)cc1OC` (centres undefined), the Inhibition in the assay listed under Oryctolagus cuniculus [1] came to 48%. For the same molecule, the pIC50 in the assay listed under Oryctolagus cuniculus [2] was less than 4.52; in the assay listed under Oryctolagus cuniculus [3], 4.94; in the assay listed under Oryctolagus cuniculus [4] it was 5.03. Further, in the assay filed under Oryctolagus cuniculus [5], the IC50 ratio was 1.2.
For `CN(CCOC(c1ccc(F)cc1)c1ccc(F)cc1)CC1CNc2ccccc2O1` (centres undefined), the Inhibition in the assay listed under Oryctolagus cuniculus [1] is on record as 23%. Besides, the pIC50 in the assay listed under Oryctolagus cuniculus [2] was less than 4.52.
The molecule `O=C1Nc2cc3c(cc2OC1CCCN1CCN(c2ccc(F)cc2)CC1)OCCO3` (centres undefined) registered an Inhibition in the assay listed under Oryctolagus cuniculus [1] of 22%. The pIC50 in the assay filed under Oryctolagus cuniculus [2] was less than 4.52; in the assay filed under Oryctolagus cuniculus [3], 6.37; in the assay listed under Oryctolagus cuniculus [4] it was 4.34. Moreover, the IC50 ratio in the assay filed under Oryctolagus cuniculus [5] worked out at 0.009.
For `COc1ccc(CCNCCCC2CN(C(=O)c3ccccc3)c3ccccc3O2)cc1OC` (centres undefined), the pIC50 in the assay listed under Oryctolagus cuniculus [2] is 4.52; in the assay listed under Oryctolagus cuniculus [3], 4.90; in the assay listed under Oryctolagus cuniculus [4] it was 5.08. Also, the IC50 ratio in the assay listed under Oryctolagus cuniculus [5] worked out at 1.5.
For the molecule `COc1ccc(CCNCCCC2CNc3ccccc3O2)cc1OC` (centres undefined), the Inhibition in the assay listed under Oryctolagus cuniculus [1] is listed as 16%; in the assay listed under Oryctolagus cuniculus [6], 49%; in the assay filed under Oryctolagus cuniculus [7], 30%. In addition, the values for the pIC50 in the assay listed under Oryctolagus cuniculus [2], in the assay listed under Oryctolagus cuniculus [3] and in the assay listed under Oryctolagus cuniculus [4] were less than 4.52, 4.00 and less than 4.00, respectively.
For `COc1ccc(CCNCCC2CN(Cc3ccccc3)c3ccccc3O2)cc1OC` (centres undefined), the negative logarithm of the IC50 (pIC50) was 4.91 in the assay listed under Oryctolagus cuniculus [2], 5.00 in the assay filed under Oryctolagus cuniculus [3] and 5.36 in the assay listed under Oryctolagus cuniculus [4]. For the same molecule, the IC50 ratio in the assay filed under Oryctolagus cuniculus [5] is reported as 2.3.
The molecule `Fc1ccc(N2CCN(CC3CNc4ccccc4O3)CC2)cc1` (centres undefined) showed an Inhibition in the assay listed under Oryctolagus cuniculus [1] of 9%. Moreover, the pIC50 in the assay filed under Oryctolagus cuniculus [2] is less than 4.52; in the assay filed under Oryctolagus cuniculus [3] it was 5.80; in the assay listed under Oryctolagus cuniculus [4] it was 4.61. In addition, the IC50 ratio in the assay filed under Oryctolagus cuniculus [5] came to 0.07.
With `COc1ccc(CCNCCCC2Oc3cc4c(cc3NC2=O)OCCO4)cc1OC` (centres undefined), the Inhibition in the assay filed under Oryctolagus cuniculus [1] is 0%; in the assay listed under Oryctolagus cuniculus [7], 38%. Moreover, the results for the pIC50 in the assay filed under Oryctolagus cuniculus [2], in the assay filed under Oryctolagus cuniculus [3] and in the assay listed under Oryctolagus cuniculus [4] were less than 4.52, 4.85 and less than 4.00, respectively.
The molecule `Fc1ccc(N2CCN(CCCC3CNc4ccccc4O3)CC2)cc1` (centres undefined) registered an Inhibition in the assay filed under Oryctolagus cuniculus [1] of 22%. Moreover, the figures for the pIC50 in the assay listed under Oryctolagus cuniculus [2], in the assay listed under Oryctolagus cuniculus [3] and in the assay listed under Oryctolagus cuniculus [4] were less than 4.52, 5.49 and 4.96, respectively. Further, the IC50 ratio in the assay listed under Oryctolagus cuniculus [5] is reported as 0.29.
`CN1CC(CN2CCN(c3ccc(F)cc3)CC2)Oc2ccccc21` (centres undefined): in the assay filed under Oryctolagus cuniculus [1], the Inhibition is reported as 32%. The pIC50 is less than 4.52 in the assay listed under Oryctolagus cuniculus [2], 5.85 in the assay filed under Oryctolagus cuniculus [3] and 4.64 in the assay filed under Oryctolagus cuniculus [4]. The IC50 ratio in the assay filed under Oryctolagus cuniculus [5] is listed as 0.06.
`Fc1ccc(C(OCCNCC2CN(Cc3ccccc3)c3ccccc3O2)c2ccc(F)cc2)cc1` (centres undefined): in the assay filed under Oryctolagus cuniculus [1], the Inhibition was 5%. For the same molecule, the pIC50 in the assay filed under Oryctolagus cuniculus [2] was less than 4.52; in the assay listed under Oryctolagus cuniculus [3], 4.03; in the assay listed under Oryctolagus cuniculus [4] it was 4.75. In the assay filed under Oryctolagus cuniculus [5], the IC50 ratio came out at 5.3.
As for `COc1ccc(CCN(C)CCC2CN(Cc3ccccc3)c3ccccc3O2)cc1OC` (centres undefined), in the assay listed under Oryctolagus cuniculus [1], the Inhibition is recorded as 37%. The negative logarithm of the IC50 (pIC50) was less than 4.52 in the assay filed under Oryctolagus cuniculus [2], 4.49 in the assay filed under Oryctolagus cuniculus [3] and 5.10 in the assay listed under Oryctolagus cuniculus [4]. In addition, the IC50 ratio in the assay filed under Oryctolagus cuniculus [5] is 4.1.
In the case of `Fc1ccc(C(OCCNCC2CNc3ccccc3O2)c2ccc(F)cc2)cc1` (centres undefined), the pIC50 is 4.58 in the assay listed under Oryctolagus cuniculus [2] and 4.13 in the assay filed under Oryctolagus cuniculus [4].
